Source: PubChem
XBP1 UPR activ: activators of adaptive arm of unfolded protein response (XBP1); CHO-XBP1 luciferase reporter, IRE1-XBP1 UPR activation, luminescence; percent of tunicamycin response, DMSO as zero; activation, % at 20 µM; actives 0.33% (n = 330,000);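 active = versus positive control, 20 µM dose yields 30% or more activation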;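 note: 100% = tunicamycin at 10 µg/mL and 0% = DMSO only wells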
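Test system: CHO-XBP1 luciferase reporter cells | Buffer or medium: Serum-containing F12 medium, 10% FBS | Schedule: 6 h compound exposure at 37 °C, 5% CO2 | Detection: Steady-Glo luciferase glow luminescence, 10 min after reagent addition | Read-out basis: Activation, % of tunicamycin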
GAA850 FXN act: activators of GAA850 frataxin (FXN) promoter | HEK293 lucGAA850 FXN promoter luciferase reporter, 24 h; percent of 10 µM SAHA response | activation, % at 6 µM | actives 0.56% (n = 360,000) | AID 540364;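 active = activation above the average of all compounds screened plus 3 SD, cutoff fixed separately per campaign, cut at about 7.5% in these data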;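 note: 0% = DMSO wells and 100% = 10 µM SAHA wells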
CHOP inh: inhibitors of CHOP induction in ER stress response; CHO-K1 CHOP-promoter luciferase, tunicamycin-induced, 15-18 h; inhibition, % at 10 µM; actives 3.8% (n = 220,000); AID 2732;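 active = compounds that reduced the stress-induced luciferase reporter signal by more than about 70% of percent inhibition, limit read from the data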;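 note: 0% = tunicamycin plus vehicle and 100% = wells without tunicamycin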
CHOP UPR activ: apoptotic UPR (CHOP) activation | CHO-CHOP luciferase reporter, luminescence; percent of tunicamycin response over DMSO baseline | activation, % at 10 µM | actives 0.34% (n = 330,000) | AID 449763;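 active = at 10 µM dose, activation of 40% or more, normalized to positive control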;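 note: 100% = tunicamycin at 10 µg/mL and 0% = DMSO alone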
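assay system = CHO CHOP reporter cells | amount = 500 CHO-CHOP cells per well | buffer or medium = F12 with 10% FBS | incubation = 16-18 h cell attachment, then 6 h compound exposure, 37 °C | detection = luminescence read with Steady-Glo | read-out = percent activation relative to tunicamycin control | controls = tunicamycin high control, DMSO low control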
* = called active by the depositor; . = no result given. The full list was thinned out, with hits kept by preference.

SMILES	XBP1 UPR activ	GAA850 FXN act	CHOP inh	CHOP UPR activ
Fc1ccc(/C=C\c2nccc3c2[nH]c2ccccc23)cc1	5	6	90*	2
COc1ccc(-c2cn[nH]c2-c2ccc(OCc3ccc([N+](=O)[O-])cc3)cc2O)cc1	-3	-2	91*	-2
CCOC(=O)c1ccc(NC(=O)c2nc[nH]c2C(=O)N(C)CCO)cc1	.	2	.	.
FCCCOc1ccc(-c2nccc(-c3ccc(Cl)cc3)n2)cc1	3	0	78*	0
CCc1nc2c(c(=O)c3ccccc3n2C)c(=O)n1C1CCCCCC1	6	-1	60	-4
O=C(NNC(=S)NC1CCCCC1)c1ccccc1Br	-2	0	.	3
Clc1ccc(CSc2cnnc3ccccc23)cc1Cl	.	3	.	.
CCCNC[C@H](O)COc1ccccc1C(=O)CCc1ccccc1	.	.	37	.
Cc1ccc(Nc2ncccc2C(=O)O)cc1C	1	1	-3	2
COc1ccc(C(C)(NC(C)=O)c2nc(-c3ccc(F)cc3OC)cs2)cc1 (centres undefined)	.	-1	.	.
CC(=O)CSc1nc(C(F)(F)F)cc(=O)n1-c1ccccc1	1	2	20	-2
CC(C)(C(=O)N1CCC1(C)C(=O)NS(=O)(=O)c1ccc(C#N)cc1)c1ccccc1 (centres undefined)	.	0	.	.
N#C/C(=C\c1cccc(Cl)c1)C(=O)c1ccccc1	-2	-1	-7	-1
Cn1c(SCc2ccccc2Cl)nc2ccccc21	5	1	10	5
Cc1ccc2ccc(C(Nc3ccccn3)c3ccccc3)c(O)c2n1 (centres undefined)	2	-2	-51	3
c1ccc(CN2C3=NCCCN3c3ccccc32)cc1	-4	0	-5	2
N/C(=N\OC(=O)c1cc(-c2ccccc2)nc2ccccc12)c1ccccn1	8	0	74*	2
O=C(CCl)N1N=C(c2ccco2)CC1c1cccs1 (centres undefined)	.	-17	90*	.
CN1C(=O)/C(=C/c2ccccc2Cl)Sc2ccc(C(=O)NCc3cccnc3)cc21	-1	2	81*	1
Cc1cccc(OCC(=O)Nc2ccccc2-c2ccccc2)c1	.	-2	85*	.
CCc1ccc(NC(=O)NCC2CCN(Cc3cccc(Cl)c3)CC2)cc1	-4	0	.	0
CCc1nc2ccc(C(=O)Nc3cccc(OC)c3)cn2c1N(C)Cc1ccc(OC)cc1	.	-1	.	.
CC(=O)Nc1ccc(-c2csc(NC(=O)C3CCN(S(=O)(=O)c4cccs4)CC3)n2)cc1	.	1	81*	.
C[C@@H]1CN([C@H](C)CO)C(=O)CCCn2nncc2CO[C@H]1CN(C)C	.	1	.	.
COC(=O)c1c(-c2cccc3ccccc23)csc1NC(=O)Cc1ccc(OC)c(OC)c1	-1	-5	73*	4
SMILES	XBP1 UPR activ	GAA850 FXN act	CHOP inh	CHOP UPR activ
COc1ccc(-c2cc(C(=O)NCc3cccc(Cl)c3)[nH]n2)c(C)c1	.	1	.	.
CNC(=O)/C(C#N)=C/c1cn(CC(=O)NCc2ccco2)c2ccccc12	-2	0	24	0
C=CCOc1cccn2c(N(C)C(=O)c3ccncc3)c(CC)nc12	.	1	.	.
COC(=O)c1ccc(COC(=O)c2ccc(N(C)C)cc2)cc1	-1	0	80*	2
COc1cc([N+](=O)[O-])ccc1NC(=O)Nc1cnccn1	-6	1	.	1
CN(Cc1ccccc1)Cc1nc2c(c(=O)n(C)c(=O)n2C)n1CCCc1ccccc1	1	1	77*	0
CCCCc1ccc(S(=O)(=O)NC(=O)C2(C)CCN2C(=O)Cc2ccccc2)cc1 (centres undefined)	.	1	.	.
O=C(CC1C(=O)NCCN1C(=O)Nc1ccccc1)Nc1ccc(F)cc1 (centres undefined)	1	2	6	1
O=C(Nc1ccc(Cl)cc1)c1ccc(CN2CCc3ccccc3C2)cc1	-7	1	.	1
COCCNC(=O)c1ccc2c(c1)NC(=O)CS2	2	0	5	-1
Cc1ccc(NC(=O)Nc2cccc([N+](=O)[O-])c2)nc1	0	4	0	4
COc1ccc(-c2cc3nc(C)c(CCC(=O)NCc4ccco4)c(C)n3n2)c(OC)c1	-1	-2	15	1
Cc1ccccc1/C=C\c1nc2ccccc2c(=O)[nH]1	-3	4	84*	3
CC(C)(C)c1ccc(O)c(/C=N\O)c1	2	4	78*	5
Cc1ccc(/C=C/C(=O)N2CCC(Cc3ccccc3)CC2)cc1	0	4	87*	3
Cc1ccc(S(=O)(=O)Nc2ccc(Nc3nccn4c(-c5ccc6ccccc6c5)cnc34)cc2)cc1	.	1	.	.
O=C(NCc1ccccc1Cl)c1ccc2nc([C@@H]3O[C@H](CO)[C@H](O)[C@H](O)[C@H]3O)[nH]c2c1	.	0	.	.
COc1cccc(/C=N/NC(=O)c2cccc([N+](=O)[O-])c2)c1OS(=O)(=O)c1ccccc1	-1	-2	-8	-1
CC1(C(=O)Nc2cnc3ccccc3c2)CCN1C(=O)c1ccccc1CCc1ccccc1 (centres undefined)	.	1	.	.
COc1ccc(-c2ccc(/C=C3/C(=N)N4C=CSC4=NC3=O)o2)c([N+](=O)[O-])c1	.	-1	82*	.
CCOC(=O)NC(NCc1ccccc1)(C(F)(F)F)C(F)(F)F	-1	0	3	1
FC(F)(F)c1cc(Sc2ccccc2)nc(-c2ccccn2)n1	4	5	71*	-1
CCCCc1nc2sc3c(=O)n(N)cnc3c2c2c1CCCC2	-4	2	21	-2
O=C(CCl)c1cc2c3c(c1)CC(=O)N3CCC2	-13	8.6*	.	-8
Cc1ccccc1C(=O)N1CCC1(C)C(=O)NC(C)C (centres undefined)	.	0	.	.
C[C@H]1CN([C@@H](C)CO)C(=O)CCCn2cc(nn2)CO[C@@H]1CN(C)C(=O)Cc1ccccc1	.	-2	.	.
CCCCOc1ccccc1Cn1c(=O)oc2ccccc21	-8	-1	88*	-1
O=C(/C=C/c1ccccc1)c1ccccc1	10	0	-64	4
COc1ccc(-c2cc(C(F)F)n3ncc(C(=O)N4CCCCC4)c3n2)cc1	5	4	39	1
